Test results published in ChEMBL document CHEMBL1127468, “A marked change of receptor affinity of the 2-methyl-5-(3-hydroxyphenyl)morphans upon attachment of an (E)-8-benzylidene moiety: synthesis and evaluation of a new class of sigma receptor ligands” (J Med Chem, 1994).

Experiments:
[1] = target: Delta-type opioid receptor (Rattus norvegicus, UniProt P33533); experiment: Inhibition of radioligand [3H]DADLE binding to rat brain delta receptor
How it was run: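 Rat brain membranes; [3H]DADLE 1.7-2.5 nM, 3-4 h at 25 °C in 10 mM Tris-HCl pH 7.4 with 100 mM choline chloride, 3 mM MnCl2, 100 nM DAMGO to block mu sites, and protease inhibitor cocktail. Nonspecific binding with 20 μM levallorphan. 8-10 test drug concentrations, run twice; dilutions in Tris buffer with 1 mg/mL BSA.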

Glutamate NMDA receptor [2] = experiment: Inhibition of radioligand [3H]TCP binding to PCP site in rat brain; format: tissue-based
Mu-type opioid receptor = Mu-type opioid receptor (Rattus norvegicus, UniProt P33535); experiment: Inhibition of radioligand [3H]DAMGO binding to rat brain mu receptor
How it was run: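 Rat brain membranes labelled with [3H]DAMGO (1-3 nM), incubated 4 h at 25 °C in 50 mM Tris-HCl pH 7.4 with protease inhibitor cocktail. Nonspecific binding defined by 20 μM levallorphan. Displacement by 8-10 test drug concentrations, done twice; drug dilutions in 10 mM Tris-HCl pH 7.4 containing 1 mg/mL BSA.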

[3] = target: Kappa-type opioid receptor (Cavia porcellus, UniProt P41144); experiment: Inhibition of radioligand [3H]U-69593 binding to kappa 1 receptor of guinea pig brain
How it was run: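 Guinea pig brain membranes pretreated with irreversible ligands BIT and FIT to deplete mu and delta sites. Nonspecific binding with 1 μM U69,593. 8-10 drug concentrations, run twice.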

Glutamate NMDA receptor [4] = experiment: Inhibition of radioligand [3H]TCP binding to rat brain PCP site.
[5] = target: Muscarinic acetylcholine receptor; experiment: Inhibition of radioligand [3H]NMS binding to muscarinic receptor of rat brain
Glutamate NMDA receptor [6] = experiment: Inhibition of radioligand [3H]TCP binding to PCP site in rat brain; No inhibition; format: tissue-based
[7] = Ratio of Ki values tested against sigma receptor and Mu receptor

Sequence of Mu-type opioid receptor (P33535 whole entry): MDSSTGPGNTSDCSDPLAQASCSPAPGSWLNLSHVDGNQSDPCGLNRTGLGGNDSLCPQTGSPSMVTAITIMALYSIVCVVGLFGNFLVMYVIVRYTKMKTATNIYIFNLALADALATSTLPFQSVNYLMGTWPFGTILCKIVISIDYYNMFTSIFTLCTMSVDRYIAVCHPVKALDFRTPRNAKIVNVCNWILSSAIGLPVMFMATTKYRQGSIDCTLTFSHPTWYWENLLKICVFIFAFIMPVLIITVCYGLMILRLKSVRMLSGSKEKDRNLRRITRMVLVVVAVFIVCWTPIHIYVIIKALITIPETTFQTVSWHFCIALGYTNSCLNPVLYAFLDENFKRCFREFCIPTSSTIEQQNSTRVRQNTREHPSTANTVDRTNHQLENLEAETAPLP
Sequence of Kappa-type opioid receptor (P41144 whole entry): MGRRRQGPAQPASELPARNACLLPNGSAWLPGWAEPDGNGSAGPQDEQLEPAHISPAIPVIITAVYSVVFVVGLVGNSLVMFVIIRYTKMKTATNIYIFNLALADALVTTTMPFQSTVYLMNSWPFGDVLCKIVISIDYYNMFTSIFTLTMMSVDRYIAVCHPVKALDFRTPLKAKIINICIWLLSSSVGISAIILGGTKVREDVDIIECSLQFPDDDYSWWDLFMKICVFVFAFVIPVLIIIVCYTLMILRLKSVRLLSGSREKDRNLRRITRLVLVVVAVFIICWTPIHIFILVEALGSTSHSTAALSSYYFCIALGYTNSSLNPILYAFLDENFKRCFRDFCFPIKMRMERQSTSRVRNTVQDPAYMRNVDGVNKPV
Sequence of Delta-type opioid receptor (P33533 whole entry): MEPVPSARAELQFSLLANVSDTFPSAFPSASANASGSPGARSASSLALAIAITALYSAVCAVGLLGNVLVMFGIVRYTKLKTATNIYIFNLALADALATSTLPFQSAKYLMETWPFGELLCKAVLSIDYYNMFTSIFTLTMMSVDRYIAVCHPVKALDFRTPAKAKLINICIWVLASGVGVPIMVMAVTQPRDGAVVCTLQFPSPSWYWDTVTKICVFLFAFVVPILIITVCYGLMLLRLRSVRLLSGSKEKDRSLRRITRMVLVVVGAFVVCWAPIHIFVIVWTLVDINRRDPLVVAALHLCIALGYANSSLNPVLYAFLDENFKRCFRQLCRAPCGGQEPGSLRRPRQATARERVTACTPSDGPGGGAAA

| SMILES | Ki [1] [nM] | Ki (Glutamate NMDA receptor [2]) [nM] | Ki (Mu-type opioid receptor) [nM] | Ki [3] [nM] | Ki (Glutamate NMDA receptor [4]) [nM] | Ki [5] [nM] | Ki (Glutamate NMDA receptor [6]) | Ratio [7] |
| --- | --- | --- | --- | --- | --- | --- | --- | --- |
| CN1CCC2(c3cccc(O)c3)CC(=O)/C(=C/c3ccc(Cl)c(Cl)c3)C1C2 (stereo not drawn) | 240 | > 100000 | 6.1 | > 500 | – | – | – | – |
| COc1cccc(C23CCN(C)C(CC(=O)C2)C3)c1 (stereo not drawn) | – | – | – | – | > 100000 | 23300 | – | – |
| CN1CC[C@]2(c3cccc(O)c3)CC(=O)/C(=C/c3ccccc3)[C@H]1C2 | 735 | ~100000 | 37.6 | 1090 | – | 26000 | – | – |
| CN1CC[C@@]2(c3cccc(O)c3)CC(=O)/C(=C/c3ccc(Cl)c(Cl)c3)[C@@H]1C2 | > 500 | > 100000 | 45.1 | > 500 | – | 50300 | – | – |
| COc1cccc(C23CCN(C)C(C2)/C(=C\c2ccccc2)C(=O)C3)c1 (stereo not drawn) | – | > 50000 | – | – | – | 11600 | – | – |
| CN1CCC2(c3cccc(O)c3)CC(=O)CC1C2 (stereo in doubt) | 121 | – | 8.7 | 491 | > 100000 | 25300 | – | – |
| CN1CC[C@@]2(c3cccc(O)c3)CC(=O)/C(=C/c3ccc(Cl)c(Cl)c3)[C@H]1C2 | 271 | > 100000 | 4.5 | > 500 | – | 18600 | – | – |
| CN1CCC2(c3cccc(O)c3)CC(=O)/C(=C/c3ccccc3)C1C2 (stereo not drawn) | > 500 | > 100000 | 33.9 | 576 | – | 14400 | – | – |
| CN1CC[C@@]2(c3cccc(O)c3)CC(=O)/C(=C/c3ccccc3)[C@@H]1C2 | 1990 | > 100000 | 392 | 889 | – | 7400 | – | – |
| CN1CCC2(c3cccc(O)c3)CC(=O)CC1C2 (stereo in doubt; 4) | 320 | – | 5.5 | 1010 | – | 46400 | – | – |
| C[N+]1(C)CCC2(c3cccc(O)c3)CC(=O)/C(=C/c3ccccc3)C1C2.[I-] (stereo not drawn) | > 1000 | – | > 700 | > 5000 | – | 14700 | Not Active | < 7.7 |
